# Test results as given in ChEMBL document CHEMBL1143425, “Paradoxical growth effect of caspofungin observed on biofilms and planktonic cells of five different Candida species” (2007).
# Active and inactive are the calls of the source.
# Experiments:
# [1] = system: Candida metapsilosis; assay: Antimicrobial activity against Candida metapsilosis BR-A43 grown as biofilm after 48 hrs by XTT reduction assay; assay type: functional; conditions: Lodderomyces metapsilosis
# Outline: (§1)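 Sabouraud-grown cells were shaken overnight (18 h, 120 rpm, 35°C) in RPMI 1640 with MOPS at pH 7.0, then washed and set at ~1 × 10^7 cells/ml. Attachment lasted 1.5 h at 37°C, and growth ran 24 h before challenge. Caspofungin was added in RPMI at 2–1,024 μg/ml (10 doublings) for 48 h at 35°C with shaking. XTT-menadione was read at 490 nm after 1 h at 35°C in the dark, with blank wells subtracted. MIC was taken as 50% reduction versus drug-free wells, and PG as >50% of control above MIC. Assays were run in duplicate.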
# [2] = system: Candida metapsilosis; assay: Antimicrobial activity against Candida metapsilosis BR-A40 grown as planktonic cell assessed as paradoxical growth after 48 hrs by XTT reduction assay; assay type: functional, organism-based
# Outline: (§2)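 Planktonic cells were tested by CLSI M27-A2 broth microdilution with caspofungin in water, incubated 48 h. XTT-menadione was added to each well, plates were held 1 h at 35°C in the dark and centrifuged, and supernatant absorbance was read at 490 nm. MIC was defined as 50% decrease in metabolic activity versus drug-free control. PG was defined as ≥20% of control activity at concentrations above MIC.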
# [3] = system: Candida tropicalis; assay: Antimicrobial activity against Candida tropicalis BR-A24 grown as planktonic cell assessed as paradoxical growth after 48 hrs by XTT reduction assay; assay type: functional, organism-based
# Outline: (§3)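 Planktonic broth microdilution followed CLSI M27-A2, with caspofungin dissolved in water. After 48 h, XTT-menadione was added to each well and plates were incubated 1 h at 35°C in the dark. Cells were pelleted by centrifugation and the supernatant was read at 490 nm. MIC was the lowest concentration giving a 50% drop in metabolic activity versus the drug-free control. PG was ≥20% of drug-free activity above the MIC.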
# [4] = system: Candida parapsilosis; assay: Antimicrobial activity against Candida parapsilosis BR-A28 grown as biofilm after 48 hrs by XTT reduction assay; assay type: functional; conditions: Lodderomyces parapsilosis
# Outline: (§4)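 Isolates were grown on Sabouraud agar (30°C, 24 h), then overnight in RPMI 1640 with MOPS, pH 7.0, at 35°C with shaking. Cells were washed and set to ~1 × 10^7 cells/ml, attached 1.5 h at 37°C, and grown 24 h. Biofilms were then exposed to caspofungin in 10 twofold dilutions (2–1,024 μg/ml) for 48 h at 35°C with shaking. Read-out was XTT-menadione, 1 h, 35°C, dark, A490, cell-free blank subtracted. MIC was the 50% drop in activity versus drug-free control. Tested in duplicate.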
# [5] = system: Candida orthopsilosis; assay: Antimicrobial activity against Candida orthopsilosis BR-A37 grown as planktonic cell after 48 hrs by XTT reduction assay; assay type: functional; conditions: Lodderomyces orthopsilosis
# Outline: (§5)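 Planktonic broth microdilution followed CLSI M27-A2, with caspofungin dissolved in water. After 48 h, XTT-menadione was added to the wells and plates were kept 1 h at 35°C in the dark. Plates were then centrifuged and supernatant A490 was read. MIC was the lowest concentration giving a 50% decrease in metabolic activity versus drug-free control. Paradoxical growth was defined as ≥20% of control activity above the MIC.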
# [6] = system: Candida orthopsilosis; assay: Antimicrobial activity against Candida orthopsilosis BR-A35 grown as biofilm after 48 hrs by XTT reduction assay; assay type: functional; conditions: Lodderomyces orthopsilosis; outline: as §4
# [7] = system: Candida albicans; assay: Antimicrobial activity against Candida albicans BR-A7 grown as biofilm assessed as concentration producing paradoxical growth after 48 hrs by XTT reduction assay; assay type: functional; outline: as §1
# [8] = system: Candida parapsilosis; assay: Antimicrobial activity against Candida parapsilosis BR-A30 grown as planktonic cell assessed as paradoxical growth after 48 hrs by XTT reduction assay; assay type: functional, organism-based; outline: as §3
# [9] = system: Candida parapsilosis; assay: Antimicrobial activity against Candida parapsilosis BR-A30 grown as biofilm assessed as paradoxical growth after 48 hrs by XTT reduction assay; assay type: functional, organism-based
# Outline: (§6)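 Clinical isolates were grown overnight (18 h, 35°C, 120 rpm) in RPMI 1640 with MOPS, pH 7.0, then washed and set to ~1 × 10^7 cells/ml. Cells attached for 1.5 h at 37°C, 75 rpm, then biofilms grew 24 h. Caspofungin was given as doubling dilutions of 2–1,024 μg/ml for 48 h at 35°C, 75 rpm. Read-out was XTT-menadione in PBS, 1 h at 35°C in the dark, A490, cell-free blank subtracted. MIC was a 50% drop in activity versus drug-free; PG was >50% of control above MIC. Run in duplicate.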
# [10] = system: Candida parapsilosis; assay: Antimicrobial activity against Candida parapsilosis BR-A30 grown as biofilm after 48 hrs by XTT reduction assay; assay type: functional; conditions: Lodderomyces parapsilosis; outline: as §6
# [11] = system: Candida parapsilosis; assay: Antimicrobial activity against Candida parapsilosis BR-A29 grown as planktonic cell after 48 hrs by XTT reduction assay; assay type: functional; conditions: Lodderomyces parapsilosis; outline: as §5
# [12] = system: Candida albicans; assay: Effect on morphology in Candida albicans grown as biofilm assessed as inhibition of hyphae and pseudohyphae at 32 ug/ml after 48 hrs; assay type: functional, organism-based
# Outline: (§7)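 Biofilms formed in RPMI 1640 wells were exposed to caspofungin for 48 h and compared with drug-free control wells. Wells were examined in the plate under an inverted light microscope at ×200 and photographed.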
# [13] = system: Candida orthopsilosis; assay: Antimicrobial activity against Candida orthopsilosis BR-A34 grown as planktonic cell after 48 hrs by XTT reduction assay; assay type: functional; conditions: Lodderomyces orthopsilosis; outline: as §2
# [14] = system: Candida albicans; assay: Effect on morphology in Candida albicans grown as planktonic cells assessed as rounding and clumping at 16 ug/ml after 48 hrs; assay type: functional, organism-based
# Outline: (§8)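 Cells were taken from caspofungin-containing and drug-free wells of the planktonic broth microdilution test after 48 h. They were examined by light microscopy at ×400.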
# [15] = system: Candida parapsilosis; assay: Antimicrobial activity against Candida parapsilosis BR-A30 grown as planktonic cell after 48 hrs by XTT reduction assay; assay type: functional; conditions: Lodderomyces parapsilosis; outline: as §5
# [16] = system: Candida orthopsilosis; assay: Effect on morphology in Candida orthopsilosis grown as biofilm assessed as inhibition of hyphae and pseudohyphae at 32 ug/ml after 48 hrs; assay type: functional, organism-based; outline: as §7
# [17] = system: Candida parapsilosis; assay: Antimicrobial activity against Candida parapsilosis BR-A27 grown as biofilm after 48 hrs by XTT reduction assay; assay type: functional; conditions: Lodderomyces parapsilosis; outline: as §6
# [18] = system: Candida albicans; assay: Antimicrobial activity against Candida albicans BR-A4 grown as planktonic cell assessed as paradoxical growth after 48 hrs by XTT reduction assay; assay type: functional, organism-based; outline: as §2
# [19] = system: Candida orthopsilosis; assay: Effect on morphology in Candida orthopsilosis grown as planktonic cells assessed as rounding and clumping at 64 ug/ml after 48 hrs; assay type: functional, organism-based; outline: as §8
# [20] = system: Candida tropicalis; assay: Antimicrobial activity against Candida tropicalis BR-A24 grown as biofilm after 48 hrs by XTT reduction assay; assay type: functional; outline: as §4
# [21] = system: Candida tropicalis; assay: Antimicrobial activity against Candida tropicalis BR-A18 grown as planktonic cell after 48 hrs by XTT reduction assay; assay type: functional; outline: as §3
# [22] = system: Candida parapsilosis; assay: Antimicrobial activity against Candida parapsilosis 22019 grown as biofilm after 48 hrs by XTT reduction assay; assay type: functional; conditions: Lodderomyces parapsilosis, 22019, 48 h; outline: as §4
# [23] = system: Candida albicans; assay: Effect on morphology in Candida albicans grown as biofilm assessed as rounding and clumping at 32 ug/ml after 48 hrs; assay type: functional, organism-based; outline: as §7
# [24] = system: Candida parapsilosis; assay: Antimicrobial activity against Candida parapsilosis BR-A25 grown as planktonic cell after 48 hrs by XTT reduction assay; assay type: functional; conditions: Lodderomyces parapsilosis; outline: as §5
# [25] = system: Candida tropicalis; assay: Antimicrobial activity against Candida tropicalis BR-A20 grown as planktonic cell after 48 hrs by XTT reduction assay; assay type: functional; outline: as §3
# [26] = system: Candida tropicalis; assay: Antimicrobial activity against Candida tropicalis BR-A14 grown as biofilm after 48 hrs by XTT reduction assay; assay type: functional; outline: as §6
# [27] = system: Candida orthopsilosis; assay: Antimicrobial activity against Candida orthopsilosis BR-A37 grown as planktonic cell assessed as concentration producing paradoxical growth after 48 hrs by XTT reduction assay; assay type: functional; outline: as §2
smiles,measurement,setting,value
CC[C@H](C)C[C@H](C)CCCCCCCCC(=O)N[C@H]1C[C@@H](O)[C@@H](NCCN)NC(=O)[C@@H]2[C@@H](O)CCN2C(=O)[C@H]([C@H](O)CCN)NC(=O)[C@H]([C@H](O)[C@@H](O)c2ccc(O)cc2)NC(=O)[C@@H]2C[C@@H](O)CN2C(=O)[C@H]([C@@H](C)O)NC1=O [CASPOFUNGIN],MIC,[1],2 µg/mL
same,Activity,[2],inactive
same,Activity,[3],Active
same,MIC,[4],2 µg/mL
same,MIC,[5],2 µg/mL
same,MIC,[6],2 µg/mL
same,Activity,[7],16 µg/mL
same,Activity,[8],inactive
same,Activity,[9],Active
same,MIC,[10],256 µg/mL
same,MIC,[11],2 µg/mL
same,Activity,[12],Active
same,MIC,[13],1 µg/mL
same,Activity,[14],Active
same,MIC,[15],2 µg/mL
same,Activity,[16],Active
same,MIC,[17],256 µg/mL
same,Activity,[18],Active
same,Activity,[19],Active
same,MIC,[20],2 µg/mL
same,MIC,[21],0.5 µg/mL
same,MIC,[22],2 µg/mL
same,Activity,[23],Active
same,MIC,[24],2 µg/mL
same,MIC,[25],0.5 µg/mL
same,MIC,[26],256 µg/mL
same,Activity,[27],32 µg/mL
